Data from ChEMBL document CHEMBL1129609, “Synthesis and antiviral activity evaluation of some new aminoadamantane derivatives. 2” (1996).
≈ marks a conversion by molar mass, not a printed value.

Experiments:
[1] = system: Human immunodeficiency virus 2; experiment: Antiviral activity against HIV-2 virus infected CEM cell lines.; type: functional, CCRF-CEM
[2] = system: CCRF-CEM; experiment: Cytotoxicity against CEM cell lines.; type: functional; settings: Homo sapiens
[3] = system: Human immunodeficiency virus 1; experiment: Antiviral activity against HIV-1 virus infected CEM cell lines.; type: functional, CCRF-CEM
[4] = system: Human alphaherpesvirus 1; experiment: Antiviral activity against HSV-1 virus infected HEF cell lines.; type: functional
Method in brief: (§1)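 Human embryonic fibroblasts, from embryonic lung or embryonic skin-muscle, infected with the virus. Endpoint is the minimum inhibitory concentration that reduces virus-induced cytopathicity by 50%. Values are averages of at least two separate experiments.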

[5] = system: Human alphaherpesvirus 2; experiment: Antiviral activity against HSV-2 virus infected HEF cell lines.; type: functional; method in brief: as §1
[6] = system: Human alphaherpesvirus 1; experiment: Antiviral activity against TK-HSV-1 virus infected HEF cell lines.; type: functional; method in brief: as §1
[7] = system: HEF; experiment: Effects on cell morphology of HEF cell lines.; type: functional; settings: Homo sapiens
Method in brief: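 Human embryonic skin-muscle fibroblasts were examined under the microscope for changes in normal cell morphology. The value is the minimum concentration causing a microscopically detectable alteration, averaged from at least two separate experiments.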

[8] = system: Vaccinia virus; experiment: Antiviral activity against vaccinia virus infected HEF cell lines.; type: functional; settings: Orthopoxvirus vaccinia; method in brief: as §1
[9] = system: Enterovirus C; experiment: Antiviral activity against polio 1 virus infected HeLa cell lines.; type: functional
Method in brief: (§2)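 Vero (African green monkey kidney), HeLa (human epithelial) or HEL (human embryonic lung) cell monolayers infected with the virus. Readout is the minimum inhibitory concentration that reduces virus-induced cytopathicity by 50%. Values are averages of at least two separate experiments.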

[10] = system: Vesicular stomatitis virus; experiment: Antiviral activity against vesicular stomatitis virus infected HeLa cell lines.; type: functional; method in brief: as §2
[11] = system: Coxsackievirus B4; experiment: Antiviral activity against Coxsackie B4 virus infected HeLa cell lines.; type: functional; settings: Enterovirus B; method in brief: as §2
[12] = system: Human betaherpesvirus 5; experiment: Antiviral activity against HCMV virus infected HEL cell lines.; type: functional; method in brief: as §2
[13] = system: Human alphaherpesvirus 3; experiment: Antiviral activity against TK+VZV virus infected HEL cell lines.; type: functional; method in brief: as §2
[14] = system: Human alphaherpesvirus 3; experiment: Antiviral activity against TK-VZV virus infected HEL cell lines.; type: functional; method in brief: as §2
[15] = system: HEL; experiment: Inhibition of HEL cell proliferation.; type: functional; settings: Homo sapiens
Method in brief: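 Human embryonic lung fibroblasts were used for the proliferation assay. The value is the concentration that reduces cell proliferation by 50%, averaged from at least two separate experiments.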

[16] = system: MDCK; experiment: Antiviral activity tested against influenza A,H1N1 virus infected MDCK cell lines.; type: functional; settings: Canis lupus familiaris
[17] = Antiviral activity against influenza A,H3N2 virus infected MDCK cell lines.; type: functional
[18] = system: Influenza B virus; experiment: Antiviral activity against influenza B virus infected MDCK cell lines.; type: functional
[19] = system: MDCK; experiment: Antiviral activity of compound was tested against morphology virus infec+ted MDCK cell lines.; type: functional; settings: Canis lupus familiaris
[20] = system: Semliki Forest virus; experiment: Antiviral activity against Semliki forest virus infected Vero cell lines.; type: functional; method in brief: as §2
[21] = system: Coxsackievirus B4; experiment: Antiviral activity against Coxsackie B4 virus infected vero cell lines.; type: functional; settings: Enterovirus B; method in brief: as §2
[22] = system: Vero; experiment: Effects on cell morphology of Vero cell lines.; type: functional; settings: Chlorocebus sabaeus
Method in brief: (§3)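 HeLa (human epithelial) or Vero (African green monkey kidney) cells were examined under the microscope for changes in normal morphology. The value is the minimum concentration causing a detectable alteration, averaged from at least two separate experiments.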

[23] = system: Human respirovirus 3; experiment: Antiviral activity against parainfluenza 3 virus infected Vero cell lines.; type: functional; method in brief: as §2
[24] = system: Mammalian orthoreovirus 1; experiment: Antiviral activity against Reo 1 virus infected vero cell lines.; type: functional; method in brief: as §2
[25] = system: Sindbis virus; experiment: Antiviral activity against sindbis virus infected Vero cell lines.; type: functional; method in brief: as §2
[26] = Antiviral activity against influenza A,H2N2 virus infected MDCK cell lines.; type: functional
[27] = system: HeLa; experiment: Effects on cell morphology of HeLa cell lines.; type: functional; settings: Homo sapiens; method in brief: as §3
[28] = system: Vesicular stomatitis virus; experiment: Antiviral activity against vesicular stomatitis virus infected HEF cell lines.; type: functional; method in brief: as §1

| Structure (SMILES) | MIC50 [4] [µg/mL] | MIC50 [5] [µg/mL] | MIC50 [6] [µg/mL] | MIC50 [7] [µg/mL] | MIC50 [8] [µg/mL] | MIC50 [9] [µg/mL] | MIC50 [10] [µg/mL] | MIC50 [11] [µg/mL] | MIC50 [12] [µg/mL] | MIC50 [16] [µg/mL] | MIC50 [17] [µg/mL] | MIC50 [18] [µg/mL] | MIC50 [19] [µg/mL] | MIC50 [20] [µg/mL] | MIC50 [21] [µg/mL] | MIC50 [22] [µg/mL] | MIC50 [23] [µg/mL] | MIC50 [24] [µg/mL] | MIC50 [26] [µg/mL] | MIC50 [28] [µg/mL] | further results |
| --- | --- | --- | --- | --- | --- | --- | --- | --- | --- | --- | --- | --- | --- | --- | --- | --- | --- | --- | --- | --- | --- |
| CN(C)C1(C23CC4CC(CC(C4)C2)C3)CCCC1 | > 40 | > 40 | > 40 | 100 (≈ 404 µM) | > 40 | > 100 | > 100 | > 100 | 40 (≈ 162 µM) | > 80 | > 100 | > 100 | > 250 | > 400 | > 400 | > 400 | > 400 | > 400 | 19.7 (≈ 79.6 µM) | > 40 | MIC50 [1]: > 40 µg/mL; MIC50 [2]: 70 µg/mL (≈ 283 µM); MIC50 [3]: > 40 µg/mL; MIC50 [13]: 30 µg/mL (≈ 121 µM); MIC50 [14]: 30 µg/mL (≈ 121 µM); MIC50 [15]: 50 µg/mL (≈ 202 µM); MIC50 [25]: > 400 µg/mL; MIC50 [27]: 200 µg/mL (≈ 808 µM) |
| NC12CC3CC(CC(C3)C1)C2 [AMANTADINE] |  |  |  |  |  |  |  |  |  | 48 (≈ 317 µM) |  |  | > 250 |  |  |  |  |  | 0.8 (≈ 5.29 µM) |  |  |
| C1CCC2(C1)CCCN2CC12CC3CC(CC(C3)C1)C2 | > 40 | > 40 | > 40 | 100 (≈ 366 µM) | > 40 | > 100 | > 100 | > 100 | > 50 | > 150 | > 47 | > 100 | > 250 | > 100 | > 100 | > 400 | > 100 | > 100 | > 60 | > 100 | MIC50 [1]: > 40 µg/mL; MIC50 [2]: 59 µg/mL (≈ 216 µM); MIC50 [3]: > 40 µg/mL; MIC50 [13]: 32 µg/mL (≈ 117 µM); MIC50 [14]: 20 µg/mL (≈ 73.1 µM); MIC50 [15]: > 50 µg/mL; MIC50 [25]: > 100 µg/mL; MIC50 [27]: 200 µg/mL (≈ 731 µM) |
| CCCCN1CCCC1C12CC3CC(CC(C3)C1)C2 (stereo not drawn) | > 40 | > 40 | > 40 | 100 (≈ 382 µM) | > 40 | > 100 | > 100 | > 100 | > 50 | 4 (≈ 15.3 µM) | > 100 | > 80 | 250 (≈ 956 µM) | > 100 | > 100 | > 200 | > 100 | > 100 | 44.5 (≈ 170 µM) | > 40 | MIC50 [1]: > 40 µg/mL; MIC50 [2]: 74 µg/mL (≈ 283 µM); MIC50 [3]: > 40 µg/mL; MIC50 [13]: > 50 µg/mL; MIC50 [14]: > 20 µg/mL; MIC50 [15]: > 50 µg/mL; MIC50 [25]: > 100 µg/mL; MIC50 [27]: 200 µg/mL (≈ 765 µM) |
| Nc1nc2c(ncn2COC(CO)CO)c(=O)[nH]1 [GANCICLOVIR] | > 200 | 0.002 (≈ 0.00784 µM) | 0.02 (≈ 0.0784 µM) | > 100 | > 100 |  |  |  | 0.7 (≈ 2.74 µM) |  |  |  |  |  |  |  |  |  |  | > 100 |  |
| NC(=O)c1ncn([C@@H]2O[C@H](CO)[C@@H](O)[C@H]2O)n1 [RIBAVIRIN] | > 200 | > 200 | > 200 | 400 (≈ 1640 µM) | 20 (≈ 81.9 µM) | 20 (≈ 81.9 µM) | 20 (≈ 81.9 µM) | 10 (≈ 40.9 µM) |  | 19 (≈ 77.8 µM) | 5.6 (≈ 22.9 µM) | 2.4 (≈ 9.83 µM) | > 250 | > 400 | > 400 | > 400 | 150 (≈ 614 µM) | 70 (≈ 287 µM) | 48.7 (≈ 199 µM) | 20 (≈ 81.9 µM) | MIC50 [25]: > 400 µg/mL; MIC50 [27]: > 400 µg/mL |
| CN1CCCC1C12CC3CC(CC(C3)C1)C2 (stereo not drawn) | > 100 | > 100 | > 100 | 200 (≈ 912 µM) | > 100 | > 400 | > 400 | > 400 | > 50 | > 34 | 60 (≈ 274 µM) | 60 (≈ 274 µM) | 250 (≈ 1140 µM) | > 400 | > 400 | > 400 | > 400 | > 400 | 16.5 (≈ 75.2 µM) | > 100 | MIC50 [1]: > 40 µg/mL; MIC50 [2]: 120 µg/mL (≈ 547 µM); MIC50 [3]: > 40 µg/mL; MIC50 [13]: > 50 µg/mL; MIC50 [14]: > 50 µg/mL; MIC50 [15]: > 50 µg/mL; MIC50 [25]: > 400 µg/mL; MIC50 [27]: > 400 µg/mL |
